Values after ≈ are worked out from the molar mass of the structure shown.
Assays:
[1] = test system: Mycobacterium tuberculosis; test: Activity against Mycobacterium tuberculosis H37Rv; format: functional
[2] = test system: Mus musculus; test: Maximum concentration in female C57BL/6 mice administered with 300 mg/kg, po; format: ADME, organism-based; parameters: dose 300 mg/kg, route oral; conditions: in vivo
Outline: (§1)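 8–10 week old female C57BL/6 mice given one oral gavage dose, generally 300 mg/kg, below the maximum tolerated dose; HCl salts where possible. Tail-vein bleeds were taken from 3 mice at 20 min, 2, 4 and 8 h, and the serum was collected. Tmax and half-life were read off the concentration–time curve.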

[3] = Oral bioavailability in female C57BL/6 mice administered with 300 mg/kg, po; format: ADME, organism-based; conditions: C57BL/6, mouse, in vivo
Outline: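 Graded Low (BF 1–20), Medium (21–80) or High (>80). Serum was serially diluted with naive mouse serum and added to H37Rv at 10^4 CFU/well, then incubated at 35 °C. Wells scored positive if OD600 was <50% of the untreated control.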

[4] = test system: Mycobacterium tuberculosis; test: Viable number of Mycobacterium tuberculosis colonies in lungs of infected mice after 9 days of administration of 300 mg/kg; format: functional, Lung
Outline: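 GKO mice infected by low-dose aerosol delivering ~50 bacilli to the lungs. Treatment began 18 days post-infection: 9 daily doses at 300 mg/kg. At day 27 post-infection, lung homogenates were serially diluted onto 7H11 agar and incubated at 37 °C in ambient air for 4 weeks. Result given as Log10 CFU ± SEM and Log10 reduction versus untreated controls.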

[5] = Tmax in female C57BL/6 mice administered with 300 mg/kg, po; format: ADME, organism-based; parameters: dose 300 mg/kg, route oral; conditions: C57BL/6, mouse, in vivo
Outline: as §1, with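 “collected. […]” for “collected.”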

[6] = Half life in female C57BL/6 mice administered with 300 mg/kg, po; format: ADME, organism-based; parameters: dose 300 mg/kg, route oral; conditions: C57BL/6, mouse, in vivo; outline: as §1

Row | SMILES | MIC50 [1] [µg/mL] | other results
1 | O=C(Nc1cccc(N2CCN(Cc3ccccc3)CC2)c1)c1ccc([N+](=O)[O-])o1 | 12.5 (≈ 30.8 µM) | 
2 | CN1CCN(c2ccc(CNC(=O)c3ccc([N+](=O)[O-])o3)cc2)CC1 | 0.2 (≈ 0.581 µM) | 
3 | O=C(NCc1ccc(N2CCOCC2)cc1)c1ccc([N+](=O)[O-])o1 | 0.2 (≈ 0.604 µM) | Cmax [2]: 3000 ng/mL; bioavailability [3]: 21%
4 | O=C(Nc1cccc(N2CCC(Cc3ccccc3)CC2)c1)c1ccc([N+](=O)[O-])o1 | 12.5 (≈ 30.8 µM) | 
5 | O=C(NCc1ccc(N2CCN(Cc3ccccc3)CC2)cc1)c1ccc([N+](=O)[O-])o1 | 0.0125 (≈ 0.0297 µM) | Log10 cfu [4]: 7.92
6 | O=C(NCc1cccc(N2CCN(Cc3ccccc3)CC2)c1)c1ccc([N+](=O)[O-])o1 | 0.1 (≈ 0.238 µM) | 
7 | CN1CCN(c2cccc(NC(=O)c3ccc([N+](=O)[O-])o3)c2)CC1 | 12.5 (≈ 37.8 µM) | 
8 | CN(C)c1ccc(CNC(=O)c2ccc([N+](=O)[O-])o2)cc1 | 0.1 (≈ 0.346 µM) | Log10 cfu [4]: 7.46
9 | O=C(Nc1ccc(N2CCC(Cc3ccccc3)CC2)cc1)c1ccc([N+](=O)[O-])o1 | 3.13 (≈ 7.72 µM) | 
10 | CN1CCN(c2cccc(CNC(=O)c3ccc([N+](=O)[O-])o3)c2)CC1 | 3.12 (≈ 9.07 µM) | 
11 | CN1CCN(c2ccc(NC(=O)c3ccc([N+](=O)[O-])o3)cc2)CC1 | 12.5 (≈ 37.8 µM) | 
12 | O=C(Nc1ccc(N2CCN(c3ccccn3)CC2)cc1)c1ccc([N+](=O)[O-])o1 | 0.4 (≈ 1.02 µM) | 
13 | O=C(Nc1ccc(N2CCN(Cc3ccccc3)CC2)cc1)c1ccc([N+](=O)[O-])o1 | 0.8 (≈ 1.97 µM) | 
14 | O=C(NCc1ccc(N2CCC(Cc3ccccc3)CC2)c(F)c1)c1ccc([N+](=O)[O-])o1 | 0.2 (≈ 0.457 µM) | 
15 | O=C(NCc1ccc(N2CCSCC2)cc1)c1ccc([N+](=O)[O-])o1 | 0.1 (≈ 0.288 µM) | Cmax [2]: 820 ng/mL; bioavailability [3]: 1%; Log10 cfu [4]: 7.53
16 | CN1CCN(/N=C\c2ccc(CNC(=O)c3ccc([N+](=O)[O-])o3)cc2)CC1 | 0.4 (≈ 1.08 µM) | 
17 | O=C(NCc1ccc(N2CCS(=O)(=O)CC2)cc1)c1ccc([N+](=O)[O-])o1 | 12.2 (≈ 32.3 µM) | 

Row | SMILES | MIC50 [1] [µg/mL] | other results
18 | O=C(NCc1ccc(N2CC[S+]([O-])CC2)cc1)c1ccc([N+](=O)[O-])o1 | 3.13 (≈ 8.61 µM) | 
19 | O=C(NCc1ccc(N2CCSCC2)c(F)c1)c1ccc([N+](=O)[O-])o1 | 0.8 (≈ 2.19 µM) | 
20 | CN1CCN(c2ccc(CNC(=O)c3ccc([N+](=O)[O-])o3)cc2F)CC1 | 0.8 (≈ 2.21 µM) | 
21 | O=C(Nc1cccc(N2CCN(c3ccccn3)CC2)c1)c1ccc([N+](=O)[O-])o1 | 3.13 (≈ 7.96 µM) | 
22 | O=C(NCc1ccc(N2CCC(Cc3ccccc3)CC2)cc1)c1ccc([N+](=O)[O-])o1 | 0.8 (≈ 1.91 µM) | 
23 | O=C(Nc1cccc(N2CCOCC2)c1)c1ccc([N+](=O)[O-])o1 | 3.13 (≈ 9.86 µM) | 
24 | O=C(Nc1ccc(N2CCOCC2)cc1)c1ccc([N+](=O)[O-])o1 | 3.13 (≈ 9.86 µM) | 
25 | O=C(NCc1cccc(N2CCC(Cc3ccccc3)CC2)c1)c1ccc([N+](=O)[O-])o1 | 1.56 (≈ 3.72 µM) | 
26 | O=C(NCc1ccc(N2CCN(CC3CC3)CC2)cc1)c1ccc([N+](=O)[O-])o1 | 0.05 (≈ 0.13 µM) | 
27 | O=C(NCc1ccc(N2CCN(Cc3ccccc3)CC2)c(F)c1)c1ccc([N+](=O)[O-])o1 | 0.025 (≈ 0.057 µM) | Cmax [2]: 1640 ng/mL; bioavailability [3]: 21%; Log10 cfu [4]: 7.65
28 | O=C(NCc1ccc(N2CCOCC2)c(F)c1)c1ccc([N+](=O)[O-])o1 | 0.4 (≈ 1.15 µM) | 
29 | Cl.O=C(NCc1cccc(N2CCN(Cc3ccccc3)CC2)c1)c1ccc([N+](=O)[O-])o1 |  | Cmax [2]: 1640 ng/mL; Tmax [5]: 30 min; bioavailability [3]: 21%; half-life [6]: 78 min
30 | CN1CCN(c2ccc(CNC(=O)c3ccc([N+](=O)[O-])o3)cc2F)CC1.Cl |  | Tmax [5]: 30 min
31 | CN(C)c1ccc(CNC(=O)c2ccc([N+](=O)[O-])o2)cc1.Cl |  | Tmax [5]: 30 min
32 | Cl.O=C(NCc1ccc(N2CCN(Cc3ccccc3)CC2)cc1)c1ccc([N+](=O)[O-])o1 |  | Cmax [2]: 2240 ng/mL; Tmax [5]: 30 min; bioavailability [3]: > 80%; half-life [6]: 66 min
33 | Cl.O=C(NCc1ccc(N2CCN(CC3CC3)CC2)cc1)c1ccc([N+](=O)[O-])o1 |  | Tmax [5]: 30 min
34 | NNC(=O)c1ccncc1 [ISONIAZID] |  | Cmax [2]: > 38400 ng/mL; bioavailability [3]: > 80%; Log10 cfu [4]: 3.88

Reference: ChEMBL document CHEMBL1140435, “Synthesis and evaluation of cyclic secondary amine substituted phenyl and benzyl nitrofuranyl amides as novel antituberculosis agents” (J Med Chem, 2005)
